# Source: PubChem (Sanford-Burnham Center for Chemical Genomics)
# SENP8 block-1: SENP8 protease inhibitors, primary screen, biochemical, luminescence; Sentrin-specific protease 8 (Homo sapiens), Q96LD8; purified SENP8, Z-RLRGG-aminoluciferin cleavage; inhibition, % at 10 µM; 330,000 compounds, 1.2% hits; AID 2540, 2010; in the data active = inhibition above about 50%
# SENP7 inh: SENP7 protease inhibitors, primary screen, biochemical, luminescence, uHTS. Sentrin-specific protease 7 (Homo sapiens), Q9BQF6. recombinant SENP7, Z-RLRGG-aminoluciferin luminescence, 40 min. inhibition, % at 5 µM. 330,000 compounds, 1.5% hits;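 active = inhibition above about 50% at the single test dose, limit read from the data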;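 also: plate controls were DMSO with enzyme for no effect and no enzyme buffer wells for full effect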
# SENP6 block: SENP6 protease inhibitors, primary screen, biochemical, luminescence, uHTS. Sentrin-specific protease 6 (Homo sapiens), Q9GZR1. Recombinant SENP6 catalytic domain, aminoluciferin luminescence. inhibition, % at 10 µM. 330,000 compounds, 1.8% hits;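 active = inhibition above about 50% at the single tested dose, limit read from the data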;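 also: plate controls were DMSO wells with enzyme for no effect and DMSO wells lacking enzyme for full effect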
# SENP1 FRET inh: human SENP1 catalytic domain inhibitors, primary screen, biochemical, FRET, uHTS; Sentrin-specific protease 1 (Homo sapiens), Q9P0U3; recombinant SENP1 catalytic domain, CyPet-SUMO1-YPet FRET cleavage; inhibition, % at 10 µM; 360,000 compounds, 0.21% hits; AID 624204, 2012;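 active = inhibition at least 30% at 10 µM, raw YFP signal under a set limit, fluorescence ratio 0.5 to 1.5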;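 also: 0% = enzyme with DMSO and 100% = no enzyme wells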
# Target sequence (Q9P0U3 419-644 limits assumed): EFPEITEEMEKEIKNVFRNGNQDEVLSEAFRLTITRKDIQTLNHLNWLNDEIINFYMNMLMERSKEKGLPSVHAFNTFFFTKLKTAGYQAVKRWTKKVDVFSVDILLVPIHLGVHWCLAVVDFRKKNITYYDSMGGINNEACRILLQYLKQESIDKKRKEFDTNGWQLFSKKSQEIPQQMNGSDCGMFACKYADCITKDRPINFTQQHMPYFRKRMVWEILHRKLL
#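 Compound: 10 µM single point, 0.5% DMSO; Test system: hSENP1 catalytic domain, recombinant; Timing: 50 min reaction at room temperature; Technique: FRET, CFP and YFP emission; Control set: no-enzyme wells low, DMSO-plus-enzyme wells high control.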
# SENP8 block-2: human SENP8 protease inhibitors, primary screen, biochemical, fluorescence, Nedd8 protein substrate, uHTS; 360,000 compounds, 0.64% hits; recombinant SENP8; inhibition, % at 20 µM; AID 602440, 2012; in the data active = inhibition mostly above about 40%, no sharp cut-off; inactive = mostly below about 27%
# SENP8 conf: SENP8 protease inhibitors, retest, confirmation, biochemical, luminescence, single concentration. 6,200 compounds, 40% hits. Recombinant SENP8, Z-RLRGG-aminoluciferin luminescence, 60 min. inhibition, % at 12.5 µM. shares compounds with SENP7 inh;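 active = mean inhibition across replicates above about 50%, limit read from the data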
# SENP6 conf: SENP6 protease inhibitors, confirmation, biochemical, luminescence, single concentration. AID 488915, 2010. shares compounds with SENP7 inh. recombinant SENP6, Z-RLRGG-aminoluciferin luminescence. inhibition, % at 12.5 µM. 6,200 compounds, 58% hits
# SENP7 confirm: SENP7 protease inhibitors, retest, confirmation, biochemical, luminescence, single concentration; 6,200 compounds, 69% hits; recombinant SENP7, Z-RLRGG-aminoluciferin luminescence, 40 min; inhibition, % at 12.5 µM; shares compounds with SENP7 inh; AID 488917, 2010
# Casp3 select: caspase-3 protease inhibitors, confirmation, selectivity assay for SENP inhibitor project, biochemical, single concentration; shares compounds with SENP7 inh; purified caspase-3, Z-DEVD-aminoluciferin luminescence, 60 min; inhibition, % at 12.5 µM; 6,200 compounds, 60% hits; AID 488918, 2010;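 active = mean inhibition above about 50%, limit read from the data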;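 also: plate controls were enzyme with DMSO for no effect and wells without caspase-3 for full effect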
# Target sequence (P42574 28-227 limits assumed): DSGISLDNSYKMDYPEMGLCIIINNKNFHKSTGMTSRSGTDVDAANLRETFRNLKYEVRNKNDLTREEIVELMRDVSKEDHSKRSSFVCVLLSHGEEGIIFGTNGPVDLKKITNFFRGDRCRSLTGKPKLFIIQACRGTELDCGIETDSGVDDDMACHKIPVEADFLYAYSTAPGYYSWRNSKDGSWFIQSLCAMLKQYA
# SENP luc ctr: luminescence interference (SENP counter-screen) | shares compounds with SENP7 inh | 6,200 compounds, 39% hits | Pre-incubated SENP8/Z-RLRGG-aminoluciferin, luciferase luminescence interference | inhibition, % at 12.5 µM | AID 488919;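 active = mean inhibition above about 50% when retested at one dose, limit read from the data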;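 also: plate controls were DMSO wells with completed reaction for no effect and substrate without enzyme for full effect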
# Numbers without * were called inactive; i = inactive; / = no result shown. The list is not random: actives were taken first. Their share in the collection is about 2.5%.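 The calls were made as follows, unless noted: active = mean inhibition above about 50% in the one-dose retest (limit read from the data); inactive = the rest.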
SMILES,SENP8 block-1,SENP7 inh,SENP6 block,SENP1 FRET inh,SENP8 block-2,SENP8 conf,SENP6 conf,SENP7 confirm,Casp3 select,SENP luc ctr
Nc1c(Cl)cc2c(c1Oc1ccccc1)C(=O)c1ccccc1C2=O,42,-5,58*,70*,33,10,-3,6,6,2
Cc1ccc(CN=c2c([N+](=O)[O-])nn(-c3ccc4c(c3)OCCO4)n2O)cc1,16,35,59*,2,21,20,30,58*,14,6
CN(C)CCCOC(=O)COc1ccc(Br)cc1,-4,-8,-7,0,26,/,/,/,/,/
COc1ccc(CCNC(=O)C(=O)NCC2OCCN2S(=O)(=O)c2cccs2)cc1 (stereo unspecified),1,7,-15,-1,-4,/,/,/,/,/
CC(/C=N/Nc1nc(C)cc(=O)[nH]1)=C\c1ccccc1,1,14,20,1,-93,/,/,/,/,/
Cc1ccc(C(=O)Nc2ccc(O)cc2C(=O)O)cc1,35,42,63*,1,12,62*,58*,83*,75*,64*
CCc1nnc2c(NCCc3ccccc3)nc3ccccc3n12,-7,6,-8,0,0,/,/,/,/,/
C/C=C/c1cnc2c(c1)C(=O)N([C@H](C)CO)C[C@H](C)[C@@H](CN(C)C(=O)CN1CCOCC1)O2,/,/,/,-1,12,/,/,/,/,/
CC1(C)CC(=O)C2=C(C1)NC(=O)CC2,/,/,/,-25,-21,/,/,/,/,/
COc1cc(OC)cc(C(=O)O/N=C(\N)c2cccc(C)c2)c1,-8,12,-3,2,7,/,/,/,/,/
CN(CCCNC(=O)CSc1cc(=O)n(C)c2cc(Cl)ccc12)Cc1ccccc1,3,75*,8,0,-19,-14,-11,-14,2,-7
O=C(CCN1C(=O)/C(=C/c2ccc(Cl)cc2)SC1=S)Nc1cccc(C(=O)O)c1,34,5,8,1,18,/,/,/,/,/
COc1cccc2cc(-c3nc(-c4cccs4)cs3)c(=O)oc12,-10,-4,-13,-20,-318,/,/,/,/,/
COc1ccc(OCc2ccc(/C=N\NC(=O)c3sccc3C)o2)cc1,-15,32,22,0,-34,/,/,/,/,/
Cn1c2ccccc2c(=O)c2ccc(NCCc3cccs3)cc21,66*,38,68*,-33,i,81*,88*,97*,79*,26
COc1ccccc1-c1noc(-c2cccs2)n1,59*,68*,76*,2,16,78*,78*,92*,78*,80*
COc1ccc(-c2noc(CCC(=O)N3CCN(c4ccccc4F)CC3)n2)cc1,/,10,/,0,-48,/,/,/,/,/
COc1cccc2sc(Nc3nnc(-c4ccccc4Cl)o3)nc12,18,0,22,-51,-410,/,/,/,/,/
C/C(CC(C)C)=N\NS(=O)(=O)c1ccc(C)c([N+](=O)[O-])c1,4,3,85*,0,27,-10,-10,-6,4,0
CCC(=O)Nc1cccc(-c2nc3ccccc3o2)c1,-15,-7,-16,3,-9,/,/,/,/,/
CCC(=O)c1ccc(OCC(=O)NC2(C#N)CCCCC2)cc1,4,8,10,-1,14,/,/,/,/,/
CCOC(=O)[C@]12CCC=C1N(Cc1ccc(Cl)cc1Cl)C(=O)[C@H](CC(=O)N1CCOCC1)C2,/,/,/,-1,11,/,/,/,/,/
Nc1ccc(C(=O)Nc2nc3ccccc3s2)cc1,91*,94*,91*,-2,-426,95*,95*,101*,86*,91*
COc1ccc(/C=C/c2nc3ccccc3n2C)cc1,96*,101*,101*,2,-433,100*,101*,103*,99*,97*
O=c1oc2ccc3ccccc3c2cc1-c1nnc(-c2cccs2)o1,-3,-7,-18,-26,-421,/,/,/,/,/
SMILES,SENP8 block-1,SENP7 inh,SENP6 block,SENP1 FRET inh,SENP8 block-2,SENP8 conf,SENP6 conf,SENP7 confirm,Casp3 select,SENP luc ctr
Cc1ccc(NC(=O)CN(C)C(=O)c2nn(C)c(=O)c3ccccc23)cc1,4,4,9,3,25,/,/,/,/,/
O=C(/C=C/c1ccco1)Nc1scc(-c2ccccc2)c1C(=O)O,97*,95*,98*,-1,-4,98*,99*,102*,98*,97*
O=C(O)CCCn1c(O)c(C=C2N=c3ccccc3=N2)sc1=S,0,2,-19,-15,13,/,/,/,/,/
COc1ccc(/C=C(\C#N)C(=O)Nc2cccc(C)n2)cc1,51*,36,50*,2,8,11,18,16,11,21
O=C(Nc1ccc(N2CCCC2)cc1)c1ccc(Br)o1,5,7,11,-3,8,/,/,/,/,/
CS(=O)(=O)c1ccc(S(=O)(=O)N2CCN(C(=O)C(O)c3ccccc3)CC2)cc1 (stereo unspecified),/,/,/,2,4,/,/,/,/,/
Clc1ccc(C2=Nc3cc(Cl)ccc3OC2)cc1,76*,81*,81*,2,11,15,12,20,41,-6
N#CC1=C2C=Cc3ccccc3N2CCCC1=O,14,49,52*,-68,-18,36,36,76*,68*,9
COc1ccc(C(=O)Nc2ccc(C(=O)Nc3cccc(C)c3)cc2)cc1,0,0,8,0,6,/,/,/,/,/
O=C1c2cccc3cccc(c23)C(=O)N1CC1CCN(S(=O)(=O)c2ccccc2)CC1,/,/,/,-1,-28,/,/,/,/,/
